Data reported in ChEMBL document CHEMBL1123977, “Synthesis, receptor binding, and tissue distribution of (17 alpha,20E)- and (17 alpha,20Z)-21-[125I]iodo-19-norpregna-1,3,5(10), 20-tetraene-3,17-diol ” (1988).
Several values for one entry are separate records, joined by “and”; a condition that tells them apart may be missing. Equal entries are not always repeated.

Assays:
Rattus norvegicus [1] = test: In vivo deiodination in 1 hour after administration of compound; format: functional
Procedure, shortened: (§1)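 In immature female Fischer rats given 3 μCi (111 kBq) of 125I-steroid iv, deiodination was estimated from thyroid PDK at 1, 2 or 5 h, or at 2 h with 60 μg co-injected estradiol. Thyroid uptake after [125I]NaI injection at the same time interval was taken as 100%.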

Rattus norvegicus [2] = test: In vivo deiodination in 2 hour after administration of compound; format: functional; procedure, shortened: as §1
Rattus norvegicus [3] = test: In vivo deiodination in 2 hour after administration of compound in presence of 60 microg of estradiol; format: functional; procedure, shortened: as §1
Rattus norvegicus [4] = test: In vivo deiodination in 5 hr after administration of compound; format: functional; procedure, shortened: as §1
Rattus norvegicus [5] = test: Mean uptake in adrenals 1 hr after intravenous injection of 3 microCi (111 kBq) of the compound; format: functional, Adrenal gland
Procedure, shortened: (§2)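 Immature female Fischer rats (24 days old, 55-60 g) had free access to food and water. They were warmed under an infrared lamp, then given 200 μL HPLC-purified 125I-labeled steroid (3 μCi, 111 kBq) in saline with 9% ethanol and 1% Tween 80 via the lateral tail vein. Where stated, 60 μg unlabeled estradiol was co-injected. Rats were killed at 1, 2 or 5 h. Tissues were KCl-washed, blotted, weighed and gamma-counted against a reference of the injectate. Results are PDK (% dose × kg/g), mean and SD of three rats.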

Rattus norvegicus [6] = test: Mean uptake in adrenals 2 hr after intravenous injection of 3 microCi (111 kBq); format: functional, Adrenal gland; procedure, shortened: as §2
Rattus norvegicus [7] = species on record: Rattus norvegicus; test: Effect of Co-injection with estradiol on the uterus to blood ratio (Co-injected with 60 microg of estradiol (E2)); format: functional
Procedure, shortened: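 Immature female Fischer rats (24 days, 55-60 g) received 3 μCi (111 kBq) 125I-labelled steroid iv via the lateral tail vein, in 200 μL 9% ethanol-saline with 1% Tween 80, co-injected with 60 μg unlabelled estradiol. Killed at 2 h. Uterus and blood were KCl-washed and gamma-counted as PDK. Ratio is the mean of three rats; % change is versus tracer-only animals.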

Rattus norvegicus [8] = test: Mean uptake in uterus 2 hr after intravenous injection of 3 microCi (111 kBq); format: functional
Procedure, shortened: (§3)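 Immature female Fischer rats (24 days old, 55-60 g), food and water free. 3 μCi (111 kBq) HPLC-purified 125I-labeled steroid given iv via lateral tail vein in 200 μL saline containing 9% ethanol and 1% Tween 80; receptor-saturation group co-injected with 60 μg unlabeled estradiol. Sacrificed at set times; uterus washed with 0.154 M KCl, blotted, weighed, gamma counted against injected reference; expressed as PDK (% dose × kg/g), mean of three rats.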

Rattus norvegicus [9] = test: Mean uptake in uterus 2 hr after intravenous injection of 3 uM Ci (111 kBq) in presence of 60 ug coinjected estradiol; format: functional; procedure, shortened: as §3
Rattus norvegicus [10] = test: Mean uptake in uterus 1 hr after intravenous injection of 3 microCi (111 kBq) of the compound; format: functional; procedure, shortened: as §2
Rattus norvegicus [11] = test: Mean uptake in uterus 5 hr after intravenous injection of 3 microCi (111 kBq); format: functional; procedure, shortened: as §3
Rattus norvegicus [12] = test: Mean uptake in blood 5 hr after intravenous injection of 3 microCi (111 kBq); format: functional; procedure, shortened: as §2
Rattus norvegicus [13] = test: Mean uptake in adrenals 2 hr after intravenous injection of 3 uM Ci (111 kBq) in presence of 60 ug coinjected estradiol; format: functional, Adrenal gland; procedure, shortened: as §2
Rattus norvegicus [14] = test: Mean uptake in adrenals 5 hr after intravenous injection of 3 microCi (111 kBq); format: functional, Adrenal gland; procedure, shortened: as §2
Rattus norvegicus [15] = test: Mean uptake in blood 2 hr after intravenous injection of 3 microCi (111 kBq); format: functional; procedure, shortened: as §2
Rattus norvegicus [16] = test: Mean uptake in blood 2 hr after intravenous injection of 3 microCi (111 kBq) in presence of 60 ug coinjected estradiol; format: functional; procedure, shortened: as §2
Rattus norvegicus [17] = test: Mean uptake in blood after intravenous injection of 3 microCi (111 kBq) of the compound; format: functional; procedure, shortened: as §2
Rattus norvegicus [18] = test: Mean uptake in brain 1 hr after intravenous injection of 3 microCi (111 kBq) of the compound; format: functional; procedure, shortened: as §2
Rattus norvegicus [19] = test: Mean uptake in brain 2 hr after intravenous injection of 3 microCi (111 kBq); format: functional; procedure, shortened: as §2
Rattus norvegicus [20] = test: Mean uptake in brain 2 hr after intravenous injection of 3 uM Ci (111 kBq) in presence of 60 ug coinjected estradiol; format: functional; procedure, shortened: as §2
Rattus norvegicus [21] = test: Mean uptake in kidneys 1 hr after intravenous injection of 3 microCi (111 kBq) of the compound; format: functional; procedure, shortened: as §2
Rattus norvegicus [22] = test: Mean uptake in kidneys 2 hr after intravenous injection of 3 microCi (111 kBq); format: functional; procedure, shortened: as §2
Rattus norvegicus [23] = test: Mean uptake in kidneys 2 hr after intravenous injection of 3 microCi (111 kBq) in presence of 60 ug coinjected estradiol; format: functional, Kidney; procedure, shortened: as §2
Rattus norvegicus [24] = test: Mean uptake in kidneys 5 hr after intravenous injection of 3 microCi (111 kBq); format: functional; procedure, shortened: as §2
Rattus norvegicus [25] = test: Mean uptake in liver 2 hr after intravenous injection of 3 microCi (111 kBq); format: functional; procedure, shortened: as §2
Rattus norvegicus [26] = test: Mean uptake in ovaries 5 hr after intravenous injection of 3 microCi (111 kBq); format: functional, Female gonad; procedure, shortened: as §2
Rattus norvegicus [27] = test: Mean uptake in spleen 1 hr after intravenous injection of 3 microCi (111 kBq) of the compound; format: functional; procedure, shortened: as §2
Rattus norvegicus [28] = test: Mean uptake in spleen 2 hr after intravenous injection of 3 microCi (111 kBq); format: functional; procedure, shortened: as §2
Rattus norvegicus [29] = test: Mean uptake in spleen 2 hr after intravenous injection of 3 microCi (111 kBq) in presence of 60 ug coinjected estradiol; format: functional; procedure, shortened: as §2
Rattus norvegicus [30] = test: Mean uptake in spleen 5 hr after intravenous injection of 3 microCi (111 kBq); format: functional; procedure, shortened: as §2
Rattus norvegicus [31] = test: Mean uptake in thyroid 2 hr after intravenous injection of 3 microCi (111 kBq); format: functional, Thyroid gland; procedure, shortened: as §2
Rattus norvegicus [32] = test: Mean uptake in thyroid 2 hr after intravenous injection of 3 microCi (111 kBq) in presence of 60 ug coinjected estradiol; format: functional, Thyroid gland; procedure, shortened: as §2
Rattus norvegicus [33] = test: Mean uptake in thyroid 1 hr after intravenous injection of 3 microCi (111 kBq) of the compound; format: functional, Thyroid gland; procedure, shortened: as §2
Rattus norvegicus [34] = test: Mean uptake in liver 2 hr after intravenous injection of 3 microCi (111 kBq) in presence of 60 ug coinjected estradiol; format: functional; procedure, shortened: as §2
Rattus norvegicus [35] = test: Mean uptake in liver 5 hr after intravenous injection of 3 microCi (111 kBq); format: functional; procedure, shortened: as §2
Rattus norvegicus [36] = test: Mean uptake in lungs 1 hr after intravenous injection of 3 microCi (111 kBq) of the compound; format: functional; procedure, shortened: as §2
Rattus norvegicus [37] = test: Mean uptake in lungs 2 hr after intravenous injection of 3 microCi (111 kBq); format: functional; procedure, shortened: as §2
Rattus norvegicus [38] = test: Mean uptake in lungs 2 hr after intravenous injection of 3 uM Ci (111 kBq) in presence of 60 ug coinjected estradiol; format: functional; procedure, shortened: as §2
Rattus norvegicus [39] = test: Mean uptake in lungs 5 hr after intravenous injection of 3 microCi (111 kBq); format: functional; procedure, shortened: as §2
Rattus norvegicus [40] = test: Mean uptake in muscle 1 hr after intravenous injection of 3 microCi (111 kBq) of the compound; format: functional, Muscle tissue; procedure, shortened: as §2
Rattus norvegicus [41] = test: Mean uptake in muscle 2 hr after intravenous injection of 3 microCi (111 kBq); format: functional, Muscle tissue; procedure, shortened: as §2
Rattus norvegicus [42] = test: Mean uptake in muscles 5 hr after intravenous injection of 3 microCi (111 kBq); format: functional, Muscle tissue; procedure, shortened: as §2
Rattus norvegicus [43] = test: Mean uptake in ovaries 1 hr after intravenous injection of 3 microCi (111 kBq) of the compound; format: functional, Female gonad; procedure, shortened: as §2
Rattus norvegicus [44] = test: Mean uptake in ovaries 2 hr after intravenous injection of 3 microCi (111 kBq); format: functional, Female gonad; procedure, shortened: as §2
Rattus norvegicus [45] = test: Mean uptake in ovaries 2 hr after intravenous injection of 3 microCi (111 kBq) in presence of 60 ug coinjected estradiol; format: functional, Female gonad; procedure, shortened: as §2
Rattus norvegicus [46] = test: Mean uptake in liver 1 hr after intravenous injection of 3 microCi (111 kBq) of the compound; format: functional; procedure, shortened: as §2

## C[C@]12CC[C@@H]3c4ccc(O)cc4CC[C@H]3[C@@H]1CC[C@@]2(O)/C=C/[125I]
Rattus norvegicus [1]
  Deiodination: 2%
Rattus norvegicus [2]
  Deiodination: 2.1%
Rattus norvegicus [3]
  Deiodination: 1.7%
Rattus norvegicus [4]
  Deiodination: 4.4%
Rattus norvegicus [5]
  PDK: 175
Rattus norvegicus [6]
  PDK: 72
Rattus norvegicus [7]
  Change: -41%
  Uterus to blood ratio: 2.32
Rattus norvegicus [8]
  PDK: 35
Rattus norvegicus [9]
  PDK: 22
Rattus norvegicus [10]
  PDK: 92
Rattus norvegicus [11]
  PDK: 11
Rattus norvegicus [12]
  PDK: 9
Rattus norvegicus [13]
  PDK: 73
Rattus norvegicus [14]
  PDK: 21
Rattus norvegicus [15]
  PDK: 10
Rattus norvegicus [16]
  PDK: 10
Rattus norvegicus [17]
  PDK: 17
Rattus norvegicus [18]
  PDK: 38
Rattus norvegicus [19]
  PDK: 12
Rattus norvegicus [20]
  PDK: 14
Rattus norvegicus [21]
  PDK: 71
Rattus norvegicus [22]
  PDK: 27
Rattus norvegicus [23]
  PDK: 29
Rattus norvegicus [24]
  PDK: 10
Rattus norvegicus [25]
  PDK: 92
Rattus norvegicus [26]
  PDK: 16
Rattus norvegicus [27]
  PDK: 27
Rattus norvegicus [28]
  PDK: 10
Rattus norvegicus [29]
  PDK: 11
Rattus norvegicus [30]
  PDK: 4
Rattus norvegicus [31]
  PDK: 2870
Rattus norvegicus [32]
  PDK: 2300
Rattus norvegicus [33]
  PDK: 1331
Rattus norvegicus [34]
  PDK: 106
Rattus norvegicus [35]
  PDK: 55
Rattus norvegicus [36]
  PDK: 49
Rattus norvegicus [37]
  PDK: 25
Rattus norvegicus [38]
  PDK: 28
Rattus norvegicus [39]
  PDK: 8
Rattus norvegicus [40]
  PDK: 30
Rattus norvegicus [41]
  PDK: 11 and 13
Rattus norvegicus [42]
  PDK: 4
Rattus norvegicus [43]
  PDK: 108
Rattus norvegicus [44]
  PDK: 43
Rattus norvegicus [45]
  PDK: 39
Rattus norvegicus [46]
  PDK: 245
